Cl transport mod: modulates chloride dependent transport by human KCC2; Q9H2X9; KCC2 cells, thallium flux FluoZin-2 fluorescence; B-score of Tl+ flux slope (higher = more flux/activation; lower = inhibition) at 10 µM; actives 2.2% (n = 190,000);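 active = thallium flux slope and its plate-corrected score both differing from the plate sample mean at a set confidence after two filtering rounds, in either direction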;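 also: slope of fluorescence scaled to starting intensity during 10 to 20 s after thallium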
Furin inh: blocks human furin protease activity. P09958. inhibition, % at 20 µM or 30 µM. purified furin, fluorogenic substrate cleavage. actives 0.061% (n = 220,000); in the data active = inhibition above about 25%
NPY-Y2 PAM-ag: potentiators or agonists of human neuropeptide Y receptor Y2. P49146. activation, % at 3.6 µM. AID 1359. cells expressing NPY-Y2, potentiator/agonist read-out. actives 0.45% (n = 220,000); in the data active = activation above about 27%;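 also: cells stimulated with NPY near EC25 plus isoproterenol at EC100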
Target sequence (P49146 whole entry, looked up): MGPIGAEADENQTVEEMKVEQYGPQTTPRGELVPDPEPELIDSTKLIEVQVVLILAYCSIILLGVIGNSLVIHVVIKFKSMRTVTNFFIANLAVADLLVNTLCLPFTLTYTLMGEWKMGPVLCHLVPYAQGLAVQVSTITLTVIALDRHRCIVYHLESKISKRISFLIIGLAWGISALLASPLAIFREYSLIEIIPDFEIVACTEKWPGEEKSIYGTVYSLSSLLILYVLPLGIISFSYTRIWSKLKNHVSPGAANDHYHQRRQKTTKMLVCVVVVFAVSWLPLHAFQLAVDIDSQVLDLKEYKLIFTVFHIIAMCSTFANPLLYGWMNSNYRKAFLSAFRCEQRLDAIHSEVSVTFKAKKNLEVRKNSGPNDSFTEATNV
NPY-Y1 PAM-ag: potentiators or agonists of human neuropeptide Y receptor Y1; actives 0.37% (n = 220,000); NPY-Y1 expressing cells, potentiator/agonist activation; P25929; activation, % at 3.6 µM; in the data active = activation above about 33%, passing the limit was not always enough;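 also: cells stimulated with NPY at EC10 then isoproterenol at EC100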
Target sequence (P25929 whole entry, looked up): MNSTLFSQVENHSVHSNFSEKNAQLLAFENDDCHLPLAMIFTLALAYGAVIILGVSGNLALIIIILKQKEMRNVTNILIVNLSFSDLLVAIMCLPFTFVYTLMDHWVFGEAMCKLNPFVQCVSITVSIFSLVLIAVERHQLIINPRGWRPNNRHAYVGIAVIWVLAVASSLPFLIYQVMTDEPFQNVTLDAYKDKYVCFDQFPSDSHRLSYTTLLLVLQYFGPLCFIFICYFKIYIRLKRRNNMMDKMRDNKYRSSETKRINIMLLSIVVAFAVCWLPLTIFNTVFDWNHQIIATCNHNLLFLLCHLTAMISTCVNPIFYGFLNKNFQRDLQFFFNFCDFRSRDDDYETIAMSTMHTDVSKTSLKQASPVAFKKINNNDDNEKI
NPY Y1 blocker: antagonists of human neuropeptide Y receptor Y1. P25929. HEK293-CNG Y1 cells, membrane potential fluorescence; NPY at EC95, then isoproterenol. inhibition, % at 3.6 µM. actives 1% (n = 200,000). AID 1040;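 active = inhibition above the campaign mean inhibition of all tested compounds plus 3 SD, cut at about 20% in these data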
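System: HEK293 cells with Y1 receptor plus CNG channel / Probe or stimulus: NPY 25 nM then isoproterenol 1 µM plus Ro 20-1724 25 µM / Compound: one concentration, 3.6 µM, in 0.4% DMSO / Schedule: compound incubation 1 h at room temperature, readout 45 min post-stimulation / Measured by: membrane potential fluorescence / Read-out: % inhibition of NPY effect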
NPY Y2 blocker: antagonists of human neuropeptide Y receptor Y2 | NPY-Y2 expressing cells, antagonist mode | inhibition, % at 2.7 µM | actives 0.99% (n = 140,000) | AID 793; in the data active = inhibition above about 17%
KCC2 secondary: confirmation of human KCC2 transport modulators. shares compounds with Cl transport mod. HEK293-KCC2, thallium flux, FluoZin2 fluorescence; stronger effect = higher value. normalised thallium flux (F/F0 slope) at 10 µM. actives 15% (n = 3,700);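 active = thallium flux slope above the same plate's solvent-only control mean plus 3 SD; inconclusive = the two replicate wells disagree; inactive = no significant difference from solvent-only control wells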
KCC2 bumet counter: thallium flux persisting under bumetanide in KCC2 cells, counter-screen secondary assay; HEK293-KCC2 + bumetanide/ouabain, thallium flux FluoZin2; stronger effect = higher value; shares compounds with Cl transport mod; actives 49% (n = 3,700); AID 1714; normalized thallium flux at 10 µM;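 active = thallium entry rate above the same plate's blocked-transporter control wells by more than 3 SD; inconclusive = the two repeat wells disagree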;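 also: raw slope of fluorescence over initial fluorescence between 10 and 20 s after thallium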
KCC2 sec2: KCC2 (human) modulation, second secondary assay. shares compounds with Cl transport mod. normalized thallium flux at 10 µM. actives 23% (n = 3,700). HEK293-KCC2, thallium flux FluoZin2 fluorescence; actives lie on both sides; F/F0 rise rate, 10–20 s post-thallium;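 active = thallium flux slope more than 3 SD above or below the plate's solvent-only control mean, mostly below; inconclusive = the two repeat wells disagreed; inactive = no significant shift from solvent-only controls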
HEK counter1: parental HEK flux effect, counter-screen; HEK293 parental cells, thallium flux FluoZin2, ouabain; baseline-ratio fluorescence slope, 10–20 s after thallium; AID 1716; thallium flux rate (normalised fluorescence) at 10 µM; shares compounds with Cl transport mod; actives 46% (n = 3,700);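 active = thallium flux rate significantly above the same plate's solvent-only control wells, beyond their mean plus 3 SD; inconclusive = the two replicate wells gave conflicting results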
KCC2 retest ouab: confirmation of human KCC2 modulators with ouabain; actives 48% (n = 3,700); AID 1717; HEK293-KCC2, thallium flux FluoZin2 fluorescence; bidirectional: low = inhibitor, high = activator; raw Tl+ flux slope (below DMSO = inhibition, above = activation) at 10 µM; shares compounds with Cl transport mod;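 active = thallium flux slope beyond 3 SD from same-plate DMSO control mean in most replicates, usually higher, sometimes lower; inconclusive = repeat tests gave conflicting results; inactive = no significant difference from controls in most replicates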;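 also: slope of initial-normalized fluorescence between seconds 10 and 20 after thallium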
HEK counter2: acts in parental HEK cells, second KCC2 counter-screen | thallium flux slope at 10 µM | shares compounds with Cl transport mod | HEK293 parental, thallium flux FluoZin-2 fluorescence slope | AID 1718 | actives 33% (n = 3,700);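 active = thallium flux slope above the same plate's solvent-control mean plus 3 SD in both duplicate wells; inconclusive = duplicate wells that disagreed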;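 also: run without ouabain in cells lacking the KCC2 cotransporter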
Numbers stand for hits; - = inactive; ? = inconclusive; . = no result given. This is a sample that favours compounds with a hit; in the whole collection about 3.7% have one here.

SMILES | Cl transport mod | Furin inh | NPY-Y2 PAM-ag | NPY-Y1 PAM-ag | NPY Y1 blocker | NPY Y2 blocker | KCC2 secondary | KCC2 bumet counter | KCC2 sec2 | HEK counter1 | KCC2 retest ouab | HEK counter2
Cc1ccc(-c2nn(-c3ccccc3)cc2/C=N/NC(=O)c2ccc(Br)o2)cc1 | 3.2 | - | - | - | - | - | - | 0.0066 | - | 0.01 | - | 0.014
COC(=O)c1ccc(CSc2nc3c(c(=O)n2-c2ccccc2)SCC3)o1 | - | - | - | - | - | - | . | . | . | . | . | .
CO[C@H]1C[C@@H]2CC[C@@H](C)[C@@](O)(O2)C(=O)C(=O)N2CCCC[C@H]2C(=O)O[C@H]([C@H](C)C[C@@H]2CC[C@@H](O)[C@H](OC)C2)CC(=O)[C@H](C)C=C(C)[C@@H](O)[C@@H](OC)C(=O)[C@H](C)C[C@H](C)C=CC=CC=C1C | - | - | . | . | . | . | - | - | - | - | - | -
Cc1ccc(C(=O)N/N=C\c2cccn2C)cn1 | - | - | - | - | - | - | . | . | . | . | . | .
CCC1CCCCN1CCNC(=O)CCS(=O)(=O)c1ccc(Br)cc1 (stereo unspecified) | - | - | - | - | - | - | . | . | . | . | . | .
Cc1ccc(S(=O)(=O)NCc2ccco2)cc1C | - | - | - | - | - | - | . | . | . | . | . | .
CCCOc1ccc(N2C(=O)C3ON(c4ccccc4)C(c4ccc(O)c(OC)c4)C3C2=O)cc1 (stereo unspecified) | - | - | - | - | - | - | - | - | ? | - | - | -
CCCSc1nc2c(c(=O)[nH]c(=O)n2C)n1C | 11 | - | - | - | - | - | - | - | - | - | - | -
CCCC(=O)c1c(NC(C)C)cc(C)oc1=O | - | - | - | - | - | - | . | . | . | . | . | .
O=C(OCC#Cc1c(COC(=O)c2ccccc2)nnn1Cc1ccccc1)c1ccccc1 | 1.78 | - | . | . | . | . | - | - | - | - | - | -
O=C1c2ccccc2C(Nc2ccc(S(=O)(=O)N3CCOCC3)cc2)N1Cc1ccco1 (stereo unspecified) | - | - | - | - | - | - | . | . | . | . | . | .
COc1ccccc1C(=O)NC(=S)N1CCc2ccccc21 | 6.5 | - | - | - | - | . | - | 0.019 | - | 0.0085 | ? | -
Fc1cccc(F)c1-n1c(CN2CCCC2)csc1=S | - | - | - | - | - | . | . | . | . | . | . | .
CC1(C)Cc2c(C#N)c(N3CCN(C(=O)c4ccco4)CC3)nc(Cc3ccccc3)c2CO1 | . | - | - | - | - | - | - | - | - | ? | 0.0171 | -
O=C(N/N=C1\CCCc2ccccc21)c1cccc(Br)c1 | 5.9 | - | - | - | - | . | ? | 0.022 | - | 0.011 | ? | ?
COc1ccc(C(=O)NC(=S)N(C)Cc2ccccc2)cc1Br | 10.8 | - | - | - | - | . | - | 0.0192 | - | 0.022 | 0.044 | 0.0162
COc1ccc2c(C)cc3n[nH]c(=S)n3c2c1 | 27.2 | - | - | - | . | . | 0.0229 | 0.0367 | ? | 0.0282 | 0.0306 | 0.0295
Brc1cccc(-c2nnc(SCc3nc4ccccc4[nH]3)o2)c1 | 20 | - | - | - | - | - | - | - | - | - | - | -
COc1ccc(OCC(=O)NC(=S)Nc2ccc3c4c(cccc24)CC3)cc1 | 29.2 | - | - | - | - | - | - | 0.0785 | - | 0.0306 | 0.0363 | 0.014
CCC(=O)N(C)CCc1cc2c(c(OC)c1/C=N/NC(=O)c1ccc(Br)cc1)OCO2 | - | - | - | - | - | - | . | . | . | . | . | .
Cc1c(N=C(N)/N=C(\N)Nc2ccc(Br)cc2)c(=O)n(-c2ccccc2)n1C | - | - | - | - | - | - | . | . | . | . | . | .
Cc1ccc(CN2CCN(Cc3cnc(N4CCOCC4)s3)CC2CCO)cc1 (stereo unspecified) | - | - | - | - | - | . | . | . | . | . | . | .
Cn1c(-c2sc3cc(C(F)(F)F)cnc3c2-c2cccs2)n[nH]c1=S | 10.4 | - | - | - | - | . | - | 0.0154 | - | 0.00991 | ? | -
O=C(Cn1nc(-c2ccccc2F)ccc1=O)NCc1ccc2c(c1)OCO2 | -3.9 | - | - | - | - | - | ? | - | ? | - | - | -
Cc1nc2cc(C(=O)N3c4ccccc4CC3C)ccc2s1 (stereo unspecified) | . | - | - | - | - | . | ? | - | - | - | 0.0196 | ?
SMILES | Cl transport mod | Furin inh | NPY-Y2 PAM-ag | NPY-Y1 PAM-ag | NPY Y1 blocker | NPY Y2 blocker | KCC2 secondary | KCC2 bumet counter | KCC2 sec2 | HEK counter1 | KCC2 retest ouab | HEK counter2
N#CC1=C(N)Oc2cc(N)ccc2C1c1cccnc1 (stereo unspecified) | - | - | - | - | - | - | . | . | . | . | . | .
CCOC(=O)c1cnc2c(-c3ccccc3OC)c(C)nn2c1C | - | - | - | - | - | . | . | . | . | . | . | .
O=[N+]([O-])c1cc(/C=N/NC(=S)Nc2ccccc2Cl)ccc1Cl | 7.8 | - | 36 | 41 | - | . | - | 0.015 | - | 0.021 | 0.029 | 0.017
O=C(Nc1cccc([N+](=O)[O-])c1)c1ccc(N2CCCC2=O)cc1 | - | - | - | - | - | . | . | . | . | . | . | .
CC(=O)Nc1ccc(S(=O)(=O)Nc2cccc(-c3nc4ccccc4o3)c2)cc1 | . | - | - | - | - | - | - | ? | - | - | - | -
CC(C)(C)c1ccc(/C=N/NC(=S)Nc2cccnc2)cc1 | 12.1 | - | - | - | - | . | - | 0.0316 | - | 0.012 | ? | 0.0108
Cn1nnc(NCc2cc(Br)ccc2OCc2ccccc2F)n1 | -4.13 | - | - | - | - | . | - | 0.00308 | 0.0244 | 0.00602 | 0.0135 | -
CCOC(=O)c1c(NC(=O)c2ccoc2C)sc(C(=O)N(C)C)c1C | . | - | - | - | - | - | . | . | . | . | . | .
COCCn1c(SCC(=O)Nc2cccc(S(N)(=O)=O)c2)nc2cc(Cl)ccc2c1=O | - | - | - | - | - | . | . | . | . | . | . | .
COc1cc(/C=N/NC(=O)CCOc2ccccc2C)cc(Br)c1O | - | - | - | - | - | . | . | . | . | . | . | .
COC1=C/C(=C/c2c(N)n3cc(C)sc3nc2=O)C=CC1=O | -6.6 | - | - | - | - | - | 0.0038 | -0.0015 | 0.017 | 0.0028 | 0.008 | 0.006
